# No end group written: not given here.
# Set-up: species or system Kunming mice
# Details: mouse, in vivo, iv, 5 mg/kg
# How it was run: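 Kunming mice (10 weeks, 18–22 g), two groups of six; free or nanoparticle-loaded peptide at matched peptide dose by tail-vein injection. Tail-vein blood (20 μL) drawn at intervals into heparinized micropipettes and mixed with PBS; residue taken up in 50% acetonitrile/0.1% TFA. C18 HPLC at 40°C, water/acetonitrile (0.1% TFA) gradient, 280 nm, thymopentin internal standard; plasma calibration 0.195313–25 μg/mL, 1/x2 weighting. Noncompartmental analysis; mean ± SD.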
substance,measurement,value
HSDAVFTDNYTRLRKQVAAKKYLQSIKNKRY-NH2 (C-terminus assumed) [BAY 55-9837],AUC(0-t),2.68 ± 0.16 µg·h/mL
same,clearance,0.733 mL/min
same,half-life,19.2 ± 3.6 min

# — PMC4207575 (International Journal of Nanomedicine, 2014)
